# Reference: ChEMBL document CHEMBL3091378, “Design, synthesis and biological evaluation of α-substituted isonipecotic acid benzothiazole analogues as potent bacterial type II topoisomerase inhibitors” (Bioorg Med Chem Lett, 2013)
# Key:
# [1] = target: DNA gyrase (Staphylococcus aureus, UniProt P0A0K8+P20831); experiment: Inhibition of Staphylococcus aureus DNA gyrase ATPase subunit GyrA2/GyrB2 after 60 mins by malachite green staining assay; assay type: protein-complex assay
# Summary of the method: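 S. aureus gyrase A2B2, 10 nM, with 0.08 mg/mL DNA in 40 mM HEPES pH 7.6, 10 mM Mg acetate, 0.5 M K glutamate, 0.01 mg/mL BSA, 2 mM DTT, 5% DMSO. Reaction started with 1 mM ATP and run 60 min at 30 °C. Malachite green absorbance read at 600 nm. IC50 derived using no-compound and no-enzyme controls.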
# [2] = tested on: Streptococcus pyogenes; experiment: Antibacterial activity against Streptococcus pyogenes ATCC 51339 assessed as growth inhibition after 16 to 20 hrs by broth microdilution method; assay type: functional
# Summary of the method: (§1)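 Broth microdilution susceptibility testing following the CLSI M7-A7 standard; MIC determined.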
# [3] = Solubility of the compound in PBS at pH 7.4 after 24 hrs by turbidimetric analysis; assay type: physicochemical
# Summary of the method: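 Doubling dilutions in DMSO diluted 20-fold into 100 mM PBS pH 7.4, equilibrated 24 h at room temperature, absorbance read at 620 nm. Value is the highest concentration with no measurable precipitate.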
# [4] = Intrinsic clearance in mouse liver microsomes at 10 uM by LC-MS analysis; assay type: ADME, Microsome; details: read-out: CLH
# Summary of the method: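 Compound at 10 μM, duplicate, 0.1% DMSO, with mouse liver microsomes at 1 mg/mL protein. Started with 1 mM NADPH and stopped at 0, 10, 30 and 60 min. Acetonitrile extracts analysed by LCMS. T1/2 taken from the slope of peak area over time, then converted to intrinsic clearance.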
# [5] = tested on: Staphylococcus aureus; experiment: Antibacterial activity against Staphylococcus aureus ATCC 29213 assessed as growth inhibition after 16 to 20 hrs by broth microdilution method; assay type: functional; summary of the method: as §1
# [6] = tested on: Haemophilus influenzae; experiment: Antibacterial activity against Haemophilus influenzae ATCC 49247 assessed as growth inhibition after 16 to 20 hrs by broth microdilution method; assay type: functional; summary of the method: as §1
# [7] = tested on: Enterococcus faecalis; experiment: Antibacterial activity against Enterococcus faecalis ATCC 29212 assessed as growth inhibition after 16 to 20 hrs by broth microdilution method; assay type: functional; summary of the method: as §1
# [8] = Inhibition of Escherichia coli DNA gyrase ATPase subunit A2B2 after 60 mins by malachite green staining assay
# Summary of the method: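 E. coli gyrase A2B2, 10 nM, with 0.08 mg/mL DNA in 35 mM Tris pH 7.5, 24 mM KCl, 2 mM MgCl2, 6.5% glycerol, 0.1 mg/mL BSA, 2 mM DTT, 5% DMSO. Started with 1 mM ATP, 30 °C for 60 min. Phosphate read with malachite green at 600 nm after 5 min. IC50 taken against no-compound and no-enzyme controls.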
SMILES,IC50 [1],MIC [2],solubility kinetic at 24 h [3],CLint scaled at 10 µM [4],MIC [5],MIC [6],MIC [7],IC50 [8]
CCNC(=O)Nc1nc2cc(-c3cccnc3)cc(-c3ccccn3)c2s1,37.3 nM,–,6.25 µg/mL,–,–,–,0.12 µg/mL,–
CCNC(=O)Nc1nc2cc(-c3cnc(N4CCC(C(=O)O)(S(C)(=O)=O)CC4)nc3)cc(-c3ccccn3)c2s1,–,4 µg/mL,> 800 µg/mL,–,> 16 µg/mL,> 16 µg/mL,4 µg/mL,0.015 µg/mL
CCNC(=O)Nc1nc2cc(-c3ccc(C(=O)O)nc3)cc(-c3ccccn3)c2s1,2.38 nM,–,50 µg/mL,–,–,–,0.12 µg/mL,–
CCNC(=O)Nc1nc2cc(-c3cnc(N4CCC(N)(C(=O)O)CC4)nc3)cc(-c3ccccn3)c2s1,–,4 µg/mL,25 µg/mL,–,> 16 µg/mL,> 16 µg/mL,> 16 µg/mL,0.025 µg/mL

# Further compounds by falling MIC [2], results first:
IC50 [1],MIC [2],solubility kinetic at 24 h [3],CLint scaled at 10 µM [4],MIC [5],MIC [6],MIC [7],IC50 [8],SMILES
107 nM,1 µg/mL,–,–,1 µg/mL,> 16 µg/mL,–,–,CCNC(=O)Nc1nc2cc(-c3nc(N4CCC(C)(C(=O)O)CC4)ns3)cc(-c3ccccn3)c2s1
79.4 nM,0.5 µg/mL,> 800 µg/mL,–,2 µg/mL,4 µg/mL,–,–,CCNC(=O)Nc1nc2cc(-c3cnc(N4CCC(C)(C(=O)O)C4)nc3)cc(-c3ccccn3)c2s1 (stereo unspecified)
11.3 nM,0.12 µg/mL,> 800 µg/mL,< 5.8 mL/min/kg,0.12 µg/mL,8 µg/mL,–,–,CCNC(=O)Nc1nc2cc(-c3cnc(N4CCCC(C)(C(=O)O)CC4)nc3)cc(-c3ccccn3)c2s1 (stereo unspecified)
–,0.12 µg/mL,100 µg/mL,–,8 µg/mL,8 µg/mL,0.5 µg/mL,0.003 µg/mL,CCNC(=O)Nc1nc2cc(-c3cnc(N4CCC(O)(C(=O)O)CC4)nc3)cc(-c3ccccn3)c2s1
38.6 nM,0.12 µg/mL,> 800 µg/mL,< 5.8 mL/min/kg,0.5 µg/mL,8 µg/mL,0.03 µg/mL,–,CCNC(=O)Nc1nc2cc(-c3cnc(N4CCC(C)(C(=O)O)CC4)cn3)cc(-c3ccccn3)c2s1
